Measured values: ChEMBL document CHEMBL3352168, “Potent, orally available, selective COX-2 inhibitors based on 2-imidazoline core” (Eur J Med Chem, 2014)
Values belong to the molecule of their own block, whether it stands above or below them.

What was measured:
[1] = biological target: T1, Prostaglandin G/H synthase 1 (Ovis aries) (UniProt P05979); assay: Inhibition of ovine COX1 using fluorometric substrate at 100 uM by fluorescent inhibitor screening assay
T1 sequence (whole entry): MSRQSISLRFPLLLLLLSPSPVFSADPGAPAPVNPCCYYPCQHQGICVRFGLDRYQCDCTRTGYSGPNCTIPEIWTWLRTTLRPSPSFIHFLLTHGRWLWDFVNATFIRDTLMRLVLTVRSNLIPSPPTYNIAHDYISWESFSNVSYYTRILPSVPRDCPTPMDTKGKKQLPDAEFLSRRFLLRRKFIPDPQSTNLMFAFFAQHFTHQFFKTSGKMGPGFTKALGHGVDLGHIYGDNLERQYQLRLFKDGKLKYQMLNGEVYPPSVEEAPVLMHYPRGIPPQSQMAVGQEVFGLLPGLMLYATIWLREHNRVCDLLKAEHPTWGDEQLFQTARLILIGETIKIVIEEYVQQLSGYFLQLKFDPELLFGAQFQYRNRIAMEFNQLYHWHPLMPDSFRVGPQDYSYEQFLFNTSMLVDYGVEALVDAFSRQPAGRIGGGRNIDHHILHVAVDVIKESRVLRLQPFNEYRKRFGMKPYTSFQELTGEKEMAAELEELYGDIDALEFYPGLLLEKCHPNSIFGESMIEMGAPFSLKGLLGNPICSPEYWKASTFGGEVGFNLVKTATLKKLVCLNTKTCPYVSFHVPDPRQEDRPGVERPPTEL

[2] = biological target: T2, Prostaglandin G/H synthase 2 (Homo sapiens, UniProt P35354); assay: Inhibition of human recombinant COX2 using fluorometric substrate by fluorescent inhibitor screening assay
T2 sequence (P35354 whole entry): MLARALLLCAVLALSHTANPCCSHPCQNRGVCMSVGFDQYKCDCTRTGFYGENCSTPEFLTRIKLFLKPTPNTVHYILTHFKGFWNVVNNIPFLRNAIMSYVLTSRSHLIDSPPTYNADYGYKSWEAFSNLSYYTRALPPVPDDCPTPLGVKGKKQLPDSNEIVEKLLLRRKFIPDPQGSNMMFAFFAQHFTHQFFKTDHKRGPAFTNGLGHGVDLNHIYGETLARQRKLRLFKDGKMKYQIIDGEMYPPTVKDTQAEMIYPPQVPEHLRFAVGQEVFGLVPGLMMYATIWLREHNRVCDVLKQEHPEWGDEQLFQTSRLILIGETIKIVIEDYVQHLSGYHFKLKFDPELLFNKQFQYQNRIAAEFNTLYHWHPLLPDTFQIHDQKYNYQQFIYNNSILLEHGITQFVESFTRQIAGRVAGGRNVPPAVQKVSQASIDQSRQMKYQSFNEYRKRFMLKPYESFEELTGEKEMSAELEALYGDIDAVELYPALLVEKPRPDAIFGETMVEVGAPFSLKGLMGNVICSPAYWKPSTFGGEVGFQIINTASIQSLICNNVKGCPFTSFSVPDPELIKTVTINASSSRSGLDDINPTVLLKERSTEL
How it was run: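 Human recombinant COX-2 in 100 mM Tris-HCl pH 8.0 with heme and ADHP fluorometric substrate; inhibitor added at final […] (units as printed) from DMSO stocks; reaction started with arachidonic acid, 2 min at room temperature. Resorufin fluorescence read at ex 535/em 590 nm; % inhibition vs no-inhibitor activity; IC50 from concentration–inhibition curve, triplicate determinations.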

[3] = Clearance in C57Bl mouse plasma at 10 mg/kg, po; assay type: ADME, organism-based; set-up: dose 10 mg/kg, route oral
How it was run: (§1)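 Male C57Bl mice, about 2 months old, 18.1–23.6 g, fasted overnight, dosed by oral gavage; 4 animals per group plus non-dosed control group; killed by cervical dislocation for blood and whole brain. Plasma precipitated with internal standard; brain homogenized in 67% methanol, centrifuged, spiked with internal standard; quantified by HPLC-MS against blank-brain calibration.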

Plasma [4] = assay: Half life in C57Bl mouse plasma assessed as aromatization metabolite at 10 mg/kg, po; assay type: ADME, organism-based; set-up: dose 10 mg/kg, route oral; conditions: in vivo
[5] = Cmax in C57Bl mouse plasma at 10 mg/kg, po; assay type: ADME, organism-based; set-up: dose 10 mg/kg, route oral; how it was run: as §1
[6] = AUC (0 to 240 mins) in C57Bl mouse plasma at 10 mg/kg, po; assay type: ADME, organism-based; set-up: time < 4 hr, dose 10 mg/kg, route oral; how it was run: as §1
Mus musculus = assay: Antiinflammatory activity in mouse assessed as reduction in carrageenan-induced inflamed paw volume at 3.7 mg/kg, ip relative to untreated control; assay type: functional; conditions: route intraperitoneal
[7] = Half life in C57Bl mouse plasma at 10 mg/kg, po; assay type: ADME, organism-based; set-up: dose 10 mg/kg, route oral; how it was run: as §1
Plasma [8] = assay: Cmax in C57Bl mouse plasma assessed as aromatization metabolite at 10 mg/kg, po; assay type: ADME, organism-based; set-up: dose 10 mg/kg, route oral; conditions: in vivo
[9] = AUC (0 to infinity) in C57Bl mouse brain at 10 mg/kg, po; assay type: ADME, organism-based; set-up: time infinity, dose 10 mg/kg, route oral; how it was run: as §1
[10] = Tmax in C57Bl mouse plasma at 10 mg/kg, po; assay type: ADME, organism-based; set-up: dose 10 mg/kg, route oral; how it was run: as §1
Plasma [11] = assay: Drug metabolism in C57Bl mouse plasma at 10 mg/kg, po; assay type: ADME, organism-based; set-up: dose 10 mg/kg, route oral; conditions: in vivo
[12] = Cmax in C57Bl mouse brain at 10 mg/kg, po; assay type: ADME, organism-based; set-up: dose 10 mg/kg, route oral; how it was run: as §1
Plasma [13] = assay: AUC (0 to infinity) in C57Bl mouse plasma assessed as aromatization metabolite at 10 mg/kg, po; assay type: ADME, organism-based; set-up: dose 10 mg/kg, route oral, time infinity; conditions: in vivo
[14] = Half life in C57Bl mouse brain at 10 mg/kg, po; assay type: ADME, organism-based; set-up: dose 10 mg/kg, route oral; how it was run: as §1
[15] = AUC (0 to infinity) in C57Bl mouse plasma at 10 mg/kg, po; assay type: ADME, organism-based; set-up: time infinity, dose 10 mg/kg, route oral; how it was run: as §1
Brain [16] = assay: Tmax in C57Bl mouse brain assessed as aromatization metabolite at 10 mg/kg, po; assay type: ADME, organism-based; set-up: dose 10 mg/kg, route oral; conditions: in vivo
Plasma [17] = assay: AUC (0 to 240 mins) in C57Bl mouse plasma assessed as aromatization metabolite at 10 mg/kg, po; assay type: ADME, organism-based; set-up: time < 4 hr, dose 10 mg/kg, route oral; conditions: in vivo, 4 h
Brain [18] = assay: AUC (0 to infinity) in C57Bl mouse brain assessed as aromatization metabolite at 10 mg/kg, po; assay type: ADME, organism-based; set-up: time infinity, dose 10 mg/kg, route oral; conditions: in vivo
Brain [19] = assay: Cmax in C57Bl mouse brain assessed as aromatization metabolite at 10 mg/kg, po; assay type: ADME, organism-based; set-up: dose 10 mg/kg, route oral; conditions: in vivo
Brain [20] = assay: Drug metabolism in C57Bl mouse brain at 10 mg/kg, po; assay type: ADME, organism-based; set-up: dose 10 mg/kg, route oral; conditions: in vivo
[21] = Tmax in C57Bl mouse brain at 10 mg/kg, po; assay type: ADME, organism-based; set-up: dose 10 mg/kg, route oral; how it was run: as §1
Plasma [22] = assay: Volume of distribution at steady state in C57Bl mouse plasma at 10 mg/kg, po; assay type: ADME, organism-based; set-up: dose 10 mg/kg, route oral; conditions: in vivo; how it was run: as §1
[23] = AUC (0 to 240 mins) in C57Bl mouse brain at 10 mg/kg, po; assay type: ADME, organism-based; set-up: time < 4 hr, dose 10 mg/kg, route oral; how it was run: as §1
Brain [24] = assay: AUC (0 to 240 mins) in C57Bl mouse brain assessed as aromatization metabolite at 10 mg/kg, po; assay type: ADME, organism-based; set-up: time < 4 hr, dose 10 mg/kg, route oral; conditions: in vivo, 4 h
Brain [25] = assay: Half life in C57Bl mouse brain assessed as aromatization metabolite at 10 mg/kg, po; assay type: ADME, organism-based; set-up: dose 10 mg/kg, route oral; conditions: in vivo
Plasma [26] = assay: Tmax in C57Bl mouse plasma assessed as aromatization metabolite at 10 mg/kg, po; assay type: ADME, organism-based; set-up: dose 10 mg/kg, route oral; conditions: in vivo

Structure (SMILES): CC1CN(c2ccc(S(N)(=O)=O)cc2)C(c2ccc(F)cc2)=N1 (racemic)
inhibition [1]: 5.5%
IC50 [2]: > 10 µM

Structure (SMILES): NS(=O)(=O)c1ccc(N2CCN=C2c2cccc(Br)c2)cc1
inhibition [1]: 12.9%
IC50 [2]: 2.9 µM

Structure (SMILES): NS(=O)(=O)c1ccc(N2CCN=C2c2ccc(Cl)c(C(F)(F)F)c2)cc1
inhibition [1]: 2.7%
IC50 [2]: 1.8 µM

Structure (SMILES): NS(=O)(=O)c1ccc(N2CCN=C2c2ccc(F)cc2)cc1
inhibition [1]: 11.4%
IC50 [2]: 6.9 µM

Structure (SMILES): CS(=O)(=O)c1ccc(N2CCN=C2c2ccc(Cl)c(Cl)c2)cc1
inhibition [1]: 1.9%
IC50 [2]: 2.1 µM

Structure (SMILES): CS(=O)(=O)c1ccc(N2CCN=C2c2cccc(Cl)c2)cc1
inhibition [1]: 1.4%
IC50 [2]: 8.1 µM

Structure (SMILES): NS(=O)(=O)c1ccc(N2CCN=C2c2ccc(F)c(F)c2)cc1
inhibition [1]: 6.6%
IC50 [2]: 6.7 µM

Structure (SMILES): NS(=O)(=O)c1ccc(N2CCN=C2c2cccc(F)c2)cc1
inhibition [1]: -1.4%
IC50 [2]: 7.2 µM

Structure (SMILES): CC1CN(c2ccc(S(C)(=O)=O)cc2)C(c2ccc(F)cc2)=N1 (racemic)
inhibition [1]: 6.3%
IC50 [2]: > 10 µM

Structure (SMILES): Cc1cccc(C2=NCCN2c2ccc(S(C)(=O)=O)cc2)c1
inhibition [1]: 6%
IC50 [2]: > 10 µM

Second part, led by results:

inhibition [1]: -1.6%
IC50 [2]: > 10 µM
Structure (SMILES): COc1ccc(C2=NCCN2c2ccc(S(C)(=O)=O)cc2)cc1F

CL/F [3]: 0.78 L/h/kg
t1/2 (Plasma [4]): 4.65 h
Cmax [5]: 6.14 µg/mL
AUC(0-t) at 4 h [6]: 11.7 µg·h/mL
half-life [7]: 1.08 h
Cmax (Plasma [8]): 0.735 µg/mL
AUC(0-inf) [9]: 0.525 µg·h/mL
Tmax [10]: 5 min
Drug metabolism (Plasma [11]): metabolite_detected
Cmax [12]: 0.267 µg/mL
inhibition [1]: 8.7%
AUC (Plasma [13]): 364739 ng·min/mL
half-life [14]: 0.967 h
AUC(0-inf) [15]: 12.7 µg·h/mL
Tmax (Brain [16]): 2 h
AUC (Plasma [17]): 145573 ng·min/mL
AUC (Brain [18]): 8533 ng·min/mL
Cmax (Brain [19]): 0.033 µg/mL
IC50 [2]: 0.3 µM
Drug metabolism (Brain [20]): metabolite_detected
Tmax [21]: 0.5 h
Vdss (Plasma [22]): 1.22 L/kg
AUC(0-t) at 4 h [23]: 0.491 µg·h/mL
AUC (Brain [24]): 5969 ng·min/mL
t1/2 (Brain [25]): 1.87 h
Tmax (Plasma [26]): 2 h
Structure (SMILES): NS(=O)(=O)c1ccc(N2CCN=C2c2ccc(Cl)c(Cl)c2)cc1
inhibition in vivo at 3.7 mg/kg (Mus musculus): 56%

inhibition [1]: 0.4%
IC50 [2]: 3.4 µM
Structure (SMILES): NS(=O)(=O)c1ccc(N2CCN=C2c2ccc(Cl)cc2)cc1

inhibition [1]: 4.7%
IC50 [2]: 3.6 µM
Structure (SMILES): CS(=O)(=O)c1ccc(N2CCN=C2c2ccc(Cl)c(C(F)(F)F)c2)cc1

IC50 [2]: > 10 µM
Structure (SMILES): COc1cc(C2=NCCN2c2ccc(S(N)(=O)=O)cc2)ccc1F
